Data on 19 compounds can be found in ChEMBL document CHEMBL2034871, “First-in-class, dual-action, 3,5-disubstituted indole derivatives having human nitric oxide synthase (nNOS) and norepinephrine reuptake inhibitory (NERI) activity for the treatment of neuropathic pain” (J Med Chem, 2012).

Experiment [1] concerns the target Sodium-dependent noradrenaline transporter (Homo sapiens, UniProt P23975). Put plainly: Displacement of [3H]nisoxetine from human NET expressed in CHO cells after 120 mins by scintillation counting. It counts as cell-based. In a few lines: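 Membranes from hNET-transfected CHO cells (20 μg protein) incubated 120 min at 4 °C with 1 nM [3H]nisoxetine in 50 mM Tris-HCl pH 7.4, 120 mM NaCl, 5 mM KCl. Nonspecific binding defined with 1 μM desipramine. Filtered on PEI-soaked GF/B and counted.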

For experiment [2], the target named is Nitric oxide synthase, inducible (Homo sapiens, UniProt P35228). Put plainly: Inhibition of human iNOS expressed in baculovirus-infected insect sf9 cells assessed as conversion of [3H]-L-arginine to [3H]-L-citrulline preincubated for 15 mins with compound measured after 45 mins by scintillation counting.
The target in experiment [3] is T1, Nitric oxide synthase 3 (Homo sapiens, UniProt P29474).
T1 sequence (P29474 whole entry): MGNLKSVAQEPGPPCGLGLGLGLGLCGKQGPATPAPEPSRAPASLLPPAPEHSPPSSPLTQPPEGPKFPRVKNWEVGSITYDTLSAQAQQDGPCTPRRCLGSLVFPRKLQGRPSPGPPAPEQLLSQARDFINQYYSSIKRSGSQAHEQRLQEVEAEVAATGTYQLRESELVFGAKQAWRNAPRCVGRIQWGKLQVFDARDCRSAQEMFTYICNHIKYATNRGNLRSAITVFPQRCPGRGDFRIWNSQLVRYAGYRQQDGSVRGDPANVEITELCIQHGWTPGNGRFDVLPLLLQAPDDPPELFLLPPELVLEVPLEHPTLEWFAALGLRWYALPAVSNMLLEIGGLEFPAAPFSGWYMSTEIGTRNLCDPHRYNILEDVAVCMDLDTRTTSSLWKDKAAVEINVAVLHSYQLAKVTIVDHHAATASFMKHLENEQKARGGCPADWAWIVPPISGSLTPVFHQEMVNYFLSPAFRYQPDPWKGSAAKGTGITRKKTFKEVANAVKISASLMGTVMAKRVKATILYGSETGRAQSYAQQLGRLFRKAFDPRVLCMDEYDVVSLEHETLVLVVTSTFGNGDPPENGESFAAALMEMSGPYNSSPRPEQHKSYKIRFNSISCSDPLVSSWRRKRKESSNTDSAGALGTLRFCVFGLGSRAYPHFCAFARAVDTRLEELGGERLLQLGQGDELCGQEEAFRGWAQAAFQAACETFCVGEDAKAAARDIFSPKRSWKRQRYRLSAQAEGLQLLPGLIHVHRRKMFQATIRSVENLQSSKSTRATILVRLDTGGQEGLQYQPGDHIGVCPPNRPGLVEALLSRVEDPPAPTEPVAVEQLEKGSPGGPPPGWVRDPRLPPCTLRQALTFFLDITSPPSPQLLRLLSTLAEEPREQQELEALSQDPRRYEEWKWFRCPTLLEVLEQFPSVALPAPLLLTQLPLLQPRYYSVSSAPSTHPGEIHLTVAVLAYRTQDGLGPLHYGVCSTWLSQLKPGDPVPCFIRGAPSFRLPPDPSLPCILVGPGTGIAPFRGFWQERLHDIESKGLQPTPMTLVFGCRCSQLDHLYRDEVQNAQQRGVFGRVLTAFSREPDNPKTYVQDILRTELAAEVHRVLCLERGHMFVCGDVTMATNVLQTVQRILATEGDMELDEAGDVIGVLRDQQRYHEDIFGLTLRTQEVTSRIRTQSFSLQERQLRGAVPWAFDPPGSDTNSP
Put plainly: Inhibition of human eNOS expressed in baculovirus-infected insect sf9 cells assessed as conversion of [3H]-L-arginine to [3H]-L-citrulline preincubated for 15 mins with compound measured after 45 mins by scintillation counting.

For experiment [4], the target named is Nitric oxide synthase 1 (Homo sapiens, UniProt P29475). The experiment is described as follows: Inhibition of human nNOS expressed in baculovirus-infected insect sf9 cells assessed as conversion of [3H]-L-arginine to [3H]-L-citrulline preincubated for 15 mins with compound measured after 45 mins by scintillation counting.
The species entered for experiment [5] is Homo sapiens. The experiment is described as follows: Selectivity ratio of IC50 for human eNOS to IC50 for human nNOS. The essentials:
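Recombinant human nNOS and eNOS made in baculovirus-infected Sf9 cells. Buffer: 40 mM HEPES pH 7.4 with 2.4 mM CaCl2, 1 mM MgCl2, 1 mg/mL BSA, 1 mM EDTA, 1 mM DTT, 1 μM FMN/FAD, 10 μM BH4, 1 mM NADPH and 1.2 μM CaM. Compound preincubated 15 min at RT. Started with 24 μM L-arginine plus [3H]arginine. [3H]citrulline separated on DOWEX and counted; background from L-NMMA control; duplicates.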

Experiment [6] addresses T2, Cytochrome P450 1A2 (Homo sapiens, UniProt P05177).
T2 sequence (P05177 whole entry): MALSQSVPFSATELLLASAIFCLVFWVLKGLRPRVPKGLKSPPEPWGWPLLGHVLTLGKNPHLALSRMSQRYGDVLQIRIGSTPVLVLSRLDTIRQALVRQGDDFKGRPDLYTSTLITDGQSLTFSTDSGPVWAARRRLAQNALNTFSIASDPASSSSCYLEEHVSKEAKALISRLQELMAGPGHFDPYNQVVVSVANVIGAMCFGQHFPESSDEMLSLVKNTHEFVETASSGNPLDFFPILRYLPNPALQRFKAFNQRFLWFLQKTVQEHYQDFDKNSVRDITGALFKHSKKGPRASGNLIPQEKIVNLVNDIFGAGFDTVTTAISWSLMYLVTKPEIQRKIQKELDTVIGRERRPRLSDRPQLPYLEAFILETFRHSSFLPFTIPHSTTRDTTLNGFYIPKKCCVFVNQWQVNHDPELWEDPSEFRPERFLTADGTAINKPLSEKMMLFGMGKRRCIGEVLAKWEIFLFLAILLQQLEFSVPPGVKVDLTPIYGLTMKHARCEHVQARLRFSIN
Put plainly: Inhibition of CYP1A2. The format is ADME. To be noted: read-out: IC50.

Experiment [7] addresses Cytochrome P450 2C9 (Homo sapiens, UniProt P11712). The experiment is described as follows: Inhibition of CYP2C9. The format is ADME. The conditions noted are these: read-out: IC50.
The target in experiment [8] is Cytochrome P450 2D6 (Homo sapiens, UniProt P10635). Put plainly: Inhibition of CYP2D6. The format is ADME.
Experiment [9] concerns the target Cytochrome P450 2C19 (Homo sapiens, UniProt P33261). The experiment is described as follows: Inhibition of CYP2C19. It counts as ADME.
Experiment [10] concerns the target Cytochrome P450 3A4 (Homo sapiens, UniProt P08684). The experiment is described as follows: Inhibition of CYP3A4. The format is ADME.

One may read the IC50 as the midpoint of a concentration-inhibition curve.

Sequence of Nitric oxide synthase, inducible (P35228 whole entry): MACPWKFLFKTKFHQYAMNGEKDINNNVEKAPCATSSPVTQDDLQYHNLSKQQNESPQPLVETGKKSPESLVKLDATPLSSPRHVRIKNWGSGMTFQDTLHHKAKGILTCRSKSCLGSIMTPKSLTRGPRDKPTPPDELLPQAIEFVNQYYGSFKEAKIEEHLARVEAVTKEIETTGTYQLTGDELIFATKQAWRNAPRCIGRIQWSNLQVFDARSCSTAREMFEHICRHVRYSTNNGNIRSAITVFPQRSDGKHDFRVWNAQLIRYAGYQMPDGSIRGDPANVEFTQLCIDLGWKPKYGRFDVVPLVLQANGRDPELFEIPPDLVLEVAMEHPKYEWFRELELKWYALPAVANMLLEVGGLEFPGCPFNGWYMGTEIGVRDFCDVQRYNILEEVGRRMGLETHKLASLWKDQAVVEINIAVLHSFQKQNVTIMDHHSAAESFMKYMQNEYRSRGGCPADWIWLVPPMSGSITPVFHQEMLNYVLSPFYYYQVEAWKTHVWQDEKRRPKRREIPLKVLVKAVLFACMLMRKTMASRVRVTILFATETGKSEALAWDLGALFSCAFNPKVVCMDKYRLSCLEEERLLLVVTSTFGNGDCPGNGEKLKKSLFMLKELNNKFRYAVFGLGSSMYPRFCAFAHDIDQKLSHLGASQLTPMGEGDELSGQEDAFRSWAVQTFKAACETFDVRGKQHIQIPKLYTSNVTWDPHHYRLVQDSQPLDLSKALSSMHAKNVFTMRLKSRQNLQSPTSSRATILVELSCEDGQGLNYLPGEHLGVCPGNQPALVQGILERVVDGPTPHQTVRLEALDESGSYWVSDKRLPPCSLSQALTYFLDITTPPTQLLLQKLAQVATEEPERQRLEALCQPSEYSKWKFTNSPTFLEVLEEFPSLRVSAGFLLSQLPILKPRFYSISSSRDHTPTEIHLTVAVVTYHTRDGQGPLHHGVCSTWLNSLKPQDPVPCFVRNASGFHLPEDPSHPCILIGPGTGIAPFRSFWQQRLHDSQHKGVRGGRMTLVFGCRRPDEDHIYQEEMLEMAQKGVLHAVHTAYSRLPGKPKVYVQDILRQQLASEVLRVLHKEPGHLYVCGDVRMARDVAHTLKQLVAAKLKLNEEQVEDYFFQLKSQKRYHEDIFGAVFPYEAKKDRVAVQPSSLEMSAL
Sequence of Sodium-dependent noradrenaline transporter (P23975 whole entry): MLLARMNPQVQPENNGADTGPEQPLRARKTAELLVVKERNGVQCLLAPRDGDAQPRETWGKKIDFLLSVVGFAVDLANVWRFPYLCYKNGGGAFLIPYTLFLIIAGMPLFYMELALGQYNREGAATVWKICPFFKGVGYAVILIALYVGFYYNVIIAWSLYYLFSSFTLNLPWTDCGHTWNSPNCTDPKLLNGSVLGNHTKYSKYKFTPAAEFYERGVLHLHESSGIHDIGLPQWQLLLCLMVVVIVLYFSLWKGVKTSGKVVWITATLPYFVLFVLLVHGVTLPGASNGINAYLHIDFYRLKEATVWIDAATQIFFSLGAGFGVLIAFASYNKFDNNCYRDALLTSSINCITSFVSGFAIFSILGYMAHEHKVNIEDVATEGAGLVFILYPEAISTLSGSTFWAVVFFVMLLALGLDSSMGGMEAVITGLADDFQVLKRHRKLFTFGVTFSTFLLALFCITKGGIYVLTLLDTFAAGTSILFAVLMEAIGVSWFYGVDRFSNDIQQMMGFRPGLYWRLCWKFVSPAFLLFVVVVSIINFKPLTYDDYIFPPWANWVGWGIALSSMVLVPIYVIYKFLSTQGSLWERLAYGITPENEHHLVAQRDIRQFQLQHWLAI
Sequence of Nitric oxide synthase 1 (P29475 whole entry): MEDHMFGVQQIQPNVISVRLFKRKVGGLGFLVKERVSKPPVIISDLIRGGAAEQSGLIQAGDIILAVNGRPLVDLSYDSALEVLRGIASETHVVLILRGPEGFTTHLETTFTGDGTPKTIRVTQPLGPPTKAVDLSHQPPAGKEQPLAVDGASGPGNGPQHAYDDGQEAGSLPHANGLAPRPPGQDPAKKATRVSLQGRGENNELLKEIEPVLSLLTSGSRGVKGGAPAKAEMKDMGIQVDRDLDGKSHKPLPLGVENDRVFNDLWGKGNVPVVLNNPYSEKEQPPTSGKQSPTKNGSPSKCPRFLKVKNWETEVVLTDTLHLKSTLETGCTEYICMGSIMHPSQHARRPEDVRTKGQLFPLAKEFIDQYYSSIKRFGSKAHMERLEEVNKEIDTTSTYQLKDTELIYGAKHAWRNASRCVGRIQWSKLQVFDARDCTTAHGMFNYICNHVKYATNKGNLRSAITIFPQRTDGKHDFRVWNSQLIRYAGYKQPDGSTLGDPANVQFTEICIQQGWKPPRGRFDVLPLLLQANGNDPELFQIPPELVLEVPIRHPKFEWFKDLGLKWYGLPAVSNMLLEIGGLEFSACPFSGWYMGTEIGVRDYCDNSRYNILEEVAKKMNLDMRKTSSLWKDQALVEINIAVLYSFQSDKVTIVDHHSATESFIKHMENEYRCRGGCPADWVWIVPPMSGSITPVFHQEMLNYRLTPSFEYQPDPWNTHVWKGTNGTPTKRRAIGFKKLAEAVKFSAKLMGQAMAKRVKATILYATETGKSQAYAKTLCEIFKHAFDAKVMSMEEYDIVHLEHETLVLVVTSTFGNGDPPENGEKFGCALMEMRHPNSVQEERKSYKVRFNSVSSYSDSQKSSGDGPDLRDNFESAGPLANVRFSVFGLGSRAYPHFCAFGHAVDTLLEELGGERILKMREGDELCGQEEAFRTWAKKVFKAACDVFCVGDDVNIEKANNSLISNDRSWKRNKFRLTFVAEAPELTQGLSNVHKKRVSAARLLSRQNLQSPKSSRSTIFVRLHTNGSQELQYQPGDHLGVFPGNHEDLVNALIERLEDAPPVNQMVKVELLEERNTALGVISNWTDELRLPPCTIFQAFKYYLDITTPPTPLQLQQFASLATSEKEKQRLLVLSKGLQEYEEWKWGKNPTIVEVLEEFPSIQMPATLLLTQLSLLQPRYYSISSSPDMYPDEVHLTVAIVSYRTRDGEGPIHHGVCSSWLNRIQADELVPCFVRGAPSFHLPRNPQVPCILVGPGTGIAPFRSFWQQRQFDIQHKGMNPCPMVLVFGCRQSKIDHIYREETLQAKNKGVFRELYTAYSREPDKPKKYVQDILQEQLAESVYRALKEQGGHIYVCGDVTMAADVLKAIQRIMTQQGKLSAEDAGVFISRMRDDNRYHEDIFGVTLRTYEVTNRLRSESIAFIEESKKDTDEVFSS
Sequence of Cytochrome P450 2C19 (P33261 whole entry): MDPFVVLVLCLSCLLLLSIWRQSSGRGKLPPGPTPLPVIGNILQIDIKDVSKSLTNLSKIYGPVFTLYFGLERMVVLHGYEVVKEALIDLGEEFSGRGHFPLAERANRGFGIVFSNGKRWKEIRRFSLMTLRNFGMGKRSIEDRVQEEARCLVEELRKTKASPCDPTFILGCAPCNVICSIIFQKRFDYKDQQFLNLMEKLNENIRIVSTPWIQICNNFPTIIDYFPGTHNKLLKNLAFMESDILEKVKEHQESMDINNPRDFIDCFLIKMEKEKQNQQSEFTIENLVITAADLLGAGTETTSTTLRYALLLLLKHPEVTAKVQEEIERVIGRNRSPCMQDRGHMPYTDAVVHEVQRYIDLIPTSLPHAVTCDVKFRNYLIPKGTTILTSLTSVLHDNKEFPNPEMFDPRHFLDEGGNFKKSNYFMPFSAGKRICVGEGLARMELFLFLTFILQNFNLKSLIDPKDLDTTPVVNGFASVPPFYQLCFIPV
Sequence of Cytochrome P450 2C9 (P11712 whole entry): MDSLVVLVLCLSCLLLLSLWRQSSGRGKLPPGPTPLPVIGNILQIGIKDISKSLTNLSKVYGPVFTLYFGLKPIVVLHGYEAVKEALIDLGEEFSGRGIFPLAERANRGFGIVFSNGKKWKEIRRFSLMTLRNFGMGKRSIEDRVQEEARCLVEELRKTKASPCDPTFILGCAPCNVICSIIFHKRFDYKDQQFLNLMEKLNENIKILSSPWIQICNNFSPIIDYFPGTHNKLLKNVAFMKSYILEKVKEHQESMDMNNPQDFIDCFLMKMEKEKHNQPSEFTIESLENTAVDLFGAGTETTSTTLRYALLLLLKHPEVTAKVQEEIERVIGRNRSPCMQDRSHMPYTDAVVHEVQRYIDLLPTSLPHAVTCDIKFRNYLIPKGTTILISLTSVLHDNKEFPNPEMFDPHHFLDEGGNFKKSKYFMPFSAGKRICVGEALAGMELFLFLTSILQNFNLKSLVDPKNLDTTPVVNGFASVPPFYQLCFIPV
Sequence of Cytochrome P450 2D6 (P10635 whole entry): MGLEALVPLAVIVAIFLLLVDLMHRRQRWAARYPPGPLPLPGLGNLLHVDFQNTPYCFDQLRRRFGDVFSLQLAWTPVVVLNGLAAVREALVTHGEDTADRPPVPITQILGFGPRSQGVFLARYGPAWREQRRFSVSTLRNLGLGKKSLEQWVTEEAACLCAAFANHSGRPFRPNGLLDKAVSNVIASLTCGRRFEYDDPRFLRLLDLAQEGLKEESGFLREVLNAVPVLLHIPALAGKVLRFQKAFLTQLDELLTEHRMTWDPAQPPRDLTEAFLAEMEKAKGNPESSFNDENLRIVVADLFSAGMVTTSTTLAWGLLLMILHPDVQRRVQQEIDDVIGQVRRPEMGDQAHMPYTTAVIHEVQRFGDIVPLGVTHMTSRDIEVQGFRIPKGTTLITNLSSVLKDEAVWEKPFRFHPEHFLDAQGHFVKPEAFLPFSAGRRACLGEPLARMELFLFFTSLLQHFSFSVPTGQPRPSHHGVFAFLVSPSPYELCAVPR

Regarding `CN(C)[C@H]1CC[C@@H](c2c[nH]c3ccc(NC(=N)c4cccs4)cc32)CC1`, the concentration for half-maximal inhibition (IC50) in experiment [1] turned out to be 0.16 µM; in experiment [2], 26.5 µM; in [3], 17.5 µM; in experiment [4] it was 0.35 µM. Besides, the Ratio IC50 in [5] came out at 51.
Turning to `CN(C)C1CC=C(c2c[nH]c3ccc(NC(=N)c4cccs4)cc23)CC1` (racemic), the half-maximal inhibitory concentration (IC50) in [2] turned out to be 24 µM.
Consider `CN(C)C1CC=C(c2c[nH]c3ccc(/N=C(\N)c4cccs4)cc23)CC1` (single isomer, unassigned; (-)), for which the Ratio IC50 in experiment [5] was found to be 54.
As to `CCN[C@H]1CCC[C@H](c2c[nH]c3ccc(NC(=N)c4cccs4)cc23)C1` (racemic), the concentration for half-maximal inhibition (IC50) came to 0.76 µM in experiment [1] and 54.2 µM in experiment [2].
For `CN[C@H]1CCC[C@@H](c2c[nH]c3ccc(NC(=N)c4cccs4)cc23)C1` (racemic), the IC50 in experiment [1] turned out to be 2.4 µM; in experiment [2], 54.1 µM; in experiment [3], 77.6 µM.
Turning to `CN(C)C1CC=C(c2c[nH]c3ccc(/N=C(\N)c4cccs4)cc23)CC1` (single isomer, unassigned; (+)), the Ratio IC50 in experiment [5] was determined as 114.
Take `CN(C)C1CC=C(c2c[nH]c3ccc(NC(=N)c4cccs4)cc23)CC1` (single isomer, unassigned; (+)): the IC50 in experiment [4] was determined as 0.84 µM.
`CN(C)[C@H]1CC[C@H](c2c[nH]c3ccc(NC(=N)c4cccs4)cc32)CC1`: the IC50 in [1] was found to be 2.2 µM; in experiment [2], 149 µM; in experiment [3] it was 284 µM; in experiment [4] it was 4.52 µM. Besides, the Ratio IC50 in [5] amounted to 63.
With `CCN[C@H]1CC[C@@H](c2c[nH]c3ccc(NC(=N)c4cccs4)cc32)CC1`, the IC50 in experiment [6] was more than 100 µM; in [7], 21.5 µM; in experiment [8], 0.927 µM; in [2], 493 µM; in experiment [9] it was 23.4 µM.
On to `CN[C@H]1CC[C@@H](c2c[nH]c3ccc(NC(=N)c4cccs4)cc32)CC1`, for which the values for the IC50 in experiment [2] and in experiment [10] were […] and 57.3 µM, respectively.
On to `CN[C@H]1CCC[C@H](c2c[nH]c3ccc(NC(=N)c4cccs4)cc23)C1` (racemic), for which the values for the half-inhibitory concentration (IC50) in [1], in experiment [2] and in experiment [3] were 0.88 µM, 14.5 µM and 7.76 µM, respectively.
For the compound `CN[C@H]1CC[C@H](c2c[nH]c3ccc(NC(=N)c4cccs4)cc32)CC1`, in experiment [2], the IC50 was found to be […].
With `CCNC1CC=C(c2c[nH]c3ccc(NC(=N)c4cccs4)cc23)CC1` (racemic), in experiment [5], the Ratio IC50 worked out at 28.
`CN(C)C1CC=C(c2c[nH]c3ccc(/N=C(\N)c4cccs4)cc23)CC1` (racemic): the Ratio IC50 in experiment [5] was 17.
With `CN(C)C1CC=C(c2c[nH]c3ccc(NC(=N)c4cccs4)cc23)CC1` (single isomer, unassigned; (-)), the IC50 in [4] came out at 0.86 µM.
Take `CCN[C@H]1CC[C@H](c2c[nH]c3ccc(NC(=N)c4cccs4)cc32)CC1`: the IC50 in experiment [2] is 155 µM.
Take `CNC1CC=C(c2c[nH]c3ccc(/N=C(\N)c4cccs4)cc23)CC1` (racemic): the Ratio IC50 in experiment [5] came out at 19.
Regarding `CNC1CCCC(c2c[nH]c3ccc(NC(=N)c4cccs4)cc23)C1` (single isomer, unassigned; (-)), in experiment [2], the IC50 was determined as 70 µM.
With `CCN[C@H]1CCC[C@@H](c2c[nH]c3ccc(NC(=N)c4cccs4)cc23)C1` (racemic), the concentration for half-maximal inhibition (IC50) in [1] came out at 1.7 µM; in experiment [2], 19.2 µM.
